{
  "source": "the M2OR odorant receptor database",
  "key": {"Or1m1 (Mus musculus)": {"molecular_target": "T1, Or1m1 (Mus musculus) (UniProt Q8VFM9)", "T1 sequence (whole entry)": "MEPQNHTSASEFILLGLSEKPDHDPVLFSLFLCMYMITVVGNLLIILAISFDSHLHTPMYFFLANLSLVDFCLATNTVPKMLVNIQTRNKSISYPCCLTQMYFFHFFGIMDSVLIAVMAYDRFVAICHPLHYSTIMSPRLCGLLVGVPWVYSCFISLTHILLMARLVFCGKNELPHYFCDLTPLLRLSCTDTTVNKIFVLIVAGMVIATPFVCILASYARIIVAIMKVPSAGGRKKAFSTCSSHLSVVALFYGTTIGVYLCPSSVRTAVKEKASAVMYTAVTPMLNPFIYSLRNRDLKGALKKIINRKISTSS", "settings": "stereoisomer not certain", "procedure,_shortened": "(§1)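 Assay methods differ from source to source, frequently being transient luciferase assays in mammalian cell lines. For each receptor–molecule pair, the label responsive (active) applies when the original authors judged the measured signal statistically different from baseline, and non-responsive (inactive) applies otherwise.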"}, "Or5ar1 (Mus musculus)": {"molecular_target": "T2, Or5ar1 (Mus musculus) (UniProt Q8VGS3)", "T2 sequence (whole entry)": "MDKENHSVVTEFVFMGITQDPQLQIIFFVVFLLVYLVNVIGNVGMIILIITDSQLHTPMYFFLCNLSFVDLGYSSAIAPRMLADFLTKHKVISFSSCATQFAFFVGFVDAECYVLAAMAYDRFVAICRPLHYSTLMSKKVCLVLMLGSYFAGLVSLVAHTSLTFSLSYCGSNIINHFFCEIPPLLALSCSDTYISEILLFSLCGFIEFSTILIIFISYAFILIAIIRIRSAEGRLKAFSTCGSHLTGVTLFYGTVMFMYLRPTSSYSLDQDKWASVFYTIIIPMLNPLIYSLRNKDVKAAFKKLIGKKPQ", "settings": "stereoisomer not certain", "procedure,_shortened": "as §1"}},
  "data": [
    {"smiles": "CSSCc1ccco1", "values": [
      {"measurement": "odorant receptor agonist call", "setting": "Or1m1 (Mus musculus)", "result": "inactive"},
      {"measurement": "odorant receptor agonist call", "setting": "Or5ar1 (Mus musculus)", "result": "inactive"}
    ]},
    {"smiles": "CC=CC(=O)C1=C(C)CCCC1(C)C", "values": [
      {"measurement": "odorant receptor agonist call", "setting": "Or1m1 (Mus musculus)", "result": "inactive"},
      {"measurement": "odorant receptor agonist call", "setting": "Or5ar1 (Mus musculus)", "result": "inactive"}
    ]},
    {"smiles": "C=CC(=O)CCCCC", "values": [
      {"measurement": "odorant receptor agonist call", "setting": "Or1m1 (Mus musculus)", "result": "inactive"},
      {"measurement": "odorant receptor agonist call", "setting": "Or5ar1 (Mus musculus)", "result": "inactive"}
    ]},
    {"smiles": "OCCCCCCCCCO", "values": [
      {"measurement": "odorant receptor agonist call", "setting": "Or1m1 (Mus musculus)", "result": "inactive"},
      {"measurement": "odorant receptor agonist call", "setting": "Or5ar1 (Mus musculus)", "result": "inactive"}
    ]},
    {"smiles": "CCCCCCCOC(=O)C(C)C", "values": [
      {"measurement": "odorant receptor agonist call", "setting": "Or1m1 (Mus musculus)", "result": "inactive"},
      {"measurement": "odorant receptor agonist call", "setting": "Or5ar1 (Mus musculus)", "result": "inactive"}
    ]},
    {"smiles": "OCC=Cc1ccccc1", "values": [
      {"measurement": "odorant receptor agonist call", "setting": "Or1m1 (Mus musculus)", "result": "inactive"},
      {"measurement": "odorant receptor agonist call", "setting": "Or5ar1 (Mus musculus)", "result": "inactive"}
    ]},
    {"smiles": "C1CCOC1", "values": [
      {"measurement": "odorant receptor agonist call", "setting": "Or1m1 (Mus musculus)", "result": "inactive"},
      {"measurement": "odorant receptor agonist call", "setting": "Or5ar1 (Mus musculus)", "result": "inactive"}
    ]},
    {"smiles": "CC(=O)OCCc1ccccc1", "values": [
      {"measurement": "odorant receptor agonist call", "setting": "Or1m1 (Mus musculus)", "result": "inactive"},
      {"measurement": "odorant receptor agonist call", "setting": "Or5ar1 (Mus musculus)", "result": "inactive"}
    ]},
    {"smiles": "C=C(C)C1CC=C(C)CC1", "note": "(centres undefined)", "values": [
      {"measurement": "odorant receptor agonist call", "setting": "Or1m1 (Mus musculus)", "result": "inactive"},
      {"measurement": "odorant receptor agonist call", "setting": "Or5ar1 (Mus musculus)", "result": "inactive"}
    ]},
    {"smiles": "COC(OC)c1ccccc1", "values": [
      {"measurement": "odorant receptor agonist call", "setting": "Or1m1 (Mus musculus)", "result": "inactive"},
      {"measurement": "odorant receptor agonist call", "setting": "Or5ar1 (Mus musculus)", "result": "inactive"}
    ]},
    {"smiles": "CCCCCCC=CC=O", "values": [
      {"measurement": "odorant receptor agonist call", "setting": "Or1m1 (Mus musculus)", "result": "inactive"},
      {"measurement": "odorant receptor agonist call", "setting": "Or5ar1 (Mus musculus)", "result": "inactive"}
    ]},
    {"smiles": "Cc1ccc(C(C)C)cc1", "values": [
      {"measurement": "odorant receptor agonist call", "setting": "Or1m1 (Mus musculus)", "result": "inactive"},
      {"measurement": "odorant receptor agonist call", "setting": "Or5ar1 (Mus musculus)", "result": "inactive"}
    ]},
    {"smiles": "CCc1ccccc1O", "values": [
      {"measurement": "odorant receptor agonist call", "setting": "Or1m1 (Mus musculus)", "result": "inactive"},
      {"measurement": "odorant receptor agonist call", "setting": "Or5ar1 (Mus musculus)", "result": "inactive"}
    ]},
    {"smiles": "CCCCCOC(=O)CC", "values": [
      {"measurement": "odorant receptor agonist call", "setting": "Or1m1 (Mus musculus)", "result": "inactive"},
      {"measurement": "odorant receptor agonist call", "setting": "Or5ar1 (Mus musculus)", "result": "inactive"}
    ]},
    {"smiles": "CCc1ccc(O)cc1", "values": [
      {"measurement": "odorant receptor agonist call", "setting": "Or1m1 (Mus musculus)", "result": "inactive"},
      {"measurement": "odorant receptor agonist call", "setting": "Or5ar1 (Mus musculus)", "result": "inactive"}
    ]},
    {"smiles": "CCCCCC(=Cc1ccccc1)C(OC)OC", "values": [
      {"measurement": "odorant receptor agonist call", "setting": "Or1m1 (Mus musculus)", "result": "inactive"},
      {"measurement": "odorant receptor agonist call", "setting": "Or5ar1 (Mus musculus)", "result": "active"}
    ]},
    {"smiles": "C=C(C)C1CCC(C)C(O)C1", "note": "(centres undefined)", "values": [
      {"measurement": "odorant receptor agonist call", "setting": "Or1m1 (Mus musculus)", "result": "inactive"},
      {"measurement": "odorant receptor agonist call", "setting": "Or5ar1 (Mus musculus)", "result": "inactive"}
    ]},
    {"smiles": "CCCCCCC(C=O)=Cc1ccccc1", "values": [
      {"measurement": "odorant receptor agonist call", "setting": "Or1m1 (Mus musculus)", "result": "inactive"},
      {"measurement": "odorant receptor agonist call", "setting": "Or5ar1 (Mus musculus)", "result": "inactive"}
    ]},
    {"smiles": "CCOC(=O)C(C)CC", "note": "(centres undefined)", "values": [
      {"measurement": "odorant receptor agonist call", "setting": "Or1m1 (Mus musculus)", "result": "inactive"},
      {"measurement": "odorant receptor agonist call", "setting": "Or5ar1 (Mus musculus)", "result": "inactive"}
    ]},
    {"smiles": "CCSCC", "values": [
      {"measurement": "odorant receptor agonist call", "setting": "Or1m1 (Mus musculus)", "result": "inactive"},
      {"measurement": "odorant receptor agonist call", "setting": "Or5ar1 (Mus musculus)", "result": "inactive"}
    ]},
    {"smiles": "CC=C(C)C=O", "values": [
      {"measurement": "odorant receptor agonist call", "setting": "Or1m1 (Mus musculus)", "result": "inactive"},
      {"measurement": "odorant receptor agonist call", "setting": "Or5ar1 (Mus musculus)", "result": "inactive"}
    ]},
    {"smiles": "CCCO", "values": [
      {"measurement": "odorant receptor agonist call", "setting": "Or1m1 (Mus musculus)", "result": "inactive"},
      {"measurement": "odorant receptor agonist call", "setting": "Or5ar1 (Mus musculus)", "result": "inactive"}
    ]},
    {"smiles": "O=C(OCc1ccccc1)c1ccccc1O", "values": [
      {"measurement": "odorant receptor agonist call", "setting": "Or1m1 (Mus musculus)", "result": "inactive"},
      {"measurement": "odorant receptor agonist call", "setting": "Or5ar1 (Mus musculus)", "result": "inactive"}
    ]},
    {"smiles": "CCCCCC=CCCC=O", "values": [
      {"measurement": "odorant receptor agonist call", "setting": "Or1m1 (Mus musculus)", "result": "inactive"},
      {"measurement": "odorant receptor agonist call", "setting": "Or5ar1 (Mus musculus)", "result": "inactive"}
    ]},
    {"smiles": "CCCC(C)C(=O)OCC", "note": "(centres undefined)", "values": [
      {"measurement": "odorant receptor agonist call", "setting": "Or1m1 (Mus musculus)", "result": "inactive"},
      {"measurement": "odorant receptor agonist call", "setting": "Or5ar1 (Mus musculus)", "result": "inactive"}
    ]},
    {"smiles": "COc1nccnc1C", "values": [
      {"measurement": "odorant receptor agonist call", "setting": "Or1m1 (Mus musculus)", "result": "inactive"},
      {"measurement": "odorant receptor agonist call", "setting": "Or5ar1 (Mus musculus)", "result": "inactive"}
    ]},
    {"smiles": "CSSSC", "values": [
      {"measurement": "odorant receptor agonist call", "setting": "Or1m1 (Mus musculus)", "result": "inactive"},
      {"measurement": "odorant receptor agonist call", "setting": "Or5ar1 (Mus musculus)", "result": "inactive"}
    ]}
  ]
}
